PolyA inhibitor: blocks polyadenylation in yeast reporter cells; S. cerevisiae SKY197-pL101 polyadenylation reporter, beta-gal luminescence; efflux-impaired pdr1/pdr3 knockout yeast; score 100 = 6 SD above DMSO; activity score, % at 12 µM; 300,000 tested, 0.02% active;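 active = lowest replicate activity score at least 50, where 100 means six control SD above control mean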;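 also: yeast exposed to compound for 9 h at 30 °C; higher score means more reporter readthrough which indicates perturbed polyadenylation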
CHT allo act: allosterically activates the human high affinity choline transporter; 310,000 tested, 0.49% active; CHT-expressing cells, membrane potential dye, choline EC20; active compounds read high; LV-AA mutant CHT in HEK293 cells; B-score at 10 µM; Q9GZV3;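 active = initial fluorescence not abnormally high and integrated response B-score, plate-corrected, over 3 SD above library mean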
Target sequence (Q9GZV3 whole entry, looked up): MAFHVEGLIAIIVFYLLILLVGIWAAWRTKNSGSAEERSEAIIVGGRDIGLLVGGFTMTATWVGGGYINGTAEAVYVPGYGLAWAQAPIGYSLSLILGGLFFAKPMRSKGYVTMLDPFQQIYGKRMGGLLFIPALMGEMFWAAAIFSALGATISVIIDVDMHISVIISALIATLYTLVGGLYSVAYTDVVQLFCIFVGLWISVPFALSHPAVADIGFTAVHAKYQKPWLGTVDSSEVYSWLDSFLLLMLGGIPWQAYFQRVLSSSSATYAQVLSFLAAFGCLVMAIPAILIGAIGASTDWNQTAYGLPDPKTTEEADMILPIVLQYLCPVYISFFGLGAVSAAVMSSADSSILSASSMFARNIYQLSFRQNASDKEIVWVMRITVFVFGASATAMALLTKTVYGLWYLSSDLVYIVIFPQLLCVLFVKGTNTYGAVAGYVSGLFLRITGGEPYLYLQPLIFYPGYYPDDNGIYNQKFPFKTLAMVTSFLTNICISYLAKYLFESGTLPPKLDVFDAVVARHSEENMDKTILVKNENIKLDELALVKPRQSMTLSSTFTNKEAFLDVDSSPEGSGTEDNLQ
CHT block: inhibits the human high affinity choline transporter | CHT-expressing cells, membrane potential dye, choline response; active compounds read low | 310,000 tested, 0.86% active | Q9GZV3 | B-score at 10 µM;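 active = B-score over 3 SD under the library average, and starting fluorescence ratio not unusually high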;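 also: choline stimulus applied at its EC90 after an EC20 pre-addition; B-score computed on integrated fluorescence ratio after choline addition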
T cruzi inh: T. cruzi replication inhibition | T. cruzi beta-gal in NIH3T3, luminescence, 90 h | inhibition, % (no concentration beside the values) | 300,000 tested, 1.4% active | AID 1885;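 active = mean inhibition across valid replicates above about 55%, limit read from the data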;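 also: signal also drops with host cell toxicity which is not excluded here; 0% = plate median of DMSO wells and 100% = zero luminescence signal; higher percent means less beta-gal luminescence so fewer parasites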
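assay system = mouse NIH/3T3 fibroblasts infected with β-gal-expressing T. cruzi Tulahuen C4 | input = 5,000 NIH/3T3 host cells per well | buffer or medium = DMEM plus 2% FBS | timing = 3 h host attachment, then at least 90 h co-culture | measured by = GalScreen luminescence, 60 min | evaluation = luminescence reflecting intracellular parasite burden, expressed as percent inhibition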
CHT inh conf: human CHT inhibition, confirmatory screen. shares compounds with CHT block. CHT-expressing cells, choline membrane potential dye; LV-to-AA substituted CHT, HEK293 cells. CHT activity remaining % of control (active compounds read low), % at 10 µM. 2,400 tested, 70% active;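 active = choline transporter activity left, mean of duplicates at 10 µM, below buffer-only control mean minus 3 SD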;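 also: depolarization triggered by choline at its EC90 following an EC20 pre-addition; 0% = hemicholinium-3 full block and 100% = buffer-only control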
HEK293 CHT ctr: counter-screen for CHT inhibitors: effect in parental HEK293 cells. shares compounds with CHT block. membrane potential dye, choline response; active = decrease or increase beyond buffer ±3SD. membrane potential ratio readout (active if shifted either direction beyond buffer ±3SD; no single direction) at 10 µM. 2,400 tested, 4% active. AID 493222;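 also: parental cells lack the transporter so any hit is non-specific; ratio is peak minus trough fluorescence over baseline after EC90 choline challenge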
* = called active by the depositor; i = inactive; ? = inconclusive; . = no result given. An excerpt weighted towards active compounds, which were near 2.6% of everything screened.

SMILES	PolyA inhibitor	CHT allo act	CHT block	T cruzi inh	CHT inh conf	HEK293 CHT ctr
Cc1oc(-c2cccc(Cl)c2)nc1CS(=O)(=O)CC(=O)NCCCN1CCOCC1	9.1	i	i	-14.5	.	.
c1ccc(CN2CCN(c3nc(-c4ccccc4)nc4ccccc34)CC2)cc1	-45.6	i	i	43.9	.	.
O=C(C[n+]1cc(Br)cc2ccccc21)c1ccc(Cl)cc1	-15.5	i	-6.91*	12.8	32.4%*	i
CC(C)NS(=O)(=O)c1ccc(CCC(=O)N2CCc3ccccc3C2)cc1	-14.1	i	-5.11*	5.5	46.1%*	i
CCOCCCNC(=O)c1ccc(OC2CCN(C(C)=O)CC2)c(OC)c1	-17.5	i	i	-12.5	.	.
Cn1nc(C(F)(F)F)c(-c2ccccc2)c1NC(=O)c1ccco1	3.8	i	-5.65*	.	35.8%*	i
CC(=O)Nc1cccc(C(=O)OC(C)C(=O)Nc2ccc(S(=O)(=O)N3CCCC3)cc2)c1 (stereo not given)	-7.6	i	-6.91*	5.8	63.3%*	i
CCOCCCn1c(SCC(=O)Nc2cccc(S(=O)(=O)NC3=NCCCCC3)c2)nc2ccccc2c1=O	-9.1	i	-6.39*	16.6	i	i
CN(C)c1ccc(C(=O)c2ccc(O)cc2O)cc1	-3.1	i	-5.99*	-6.4	60.7%*	i
COC(=O)Cn1c(CN2CCN(c3ccc(F)cc3)CC2)nc2c1c(=O)n(C)c(=O)n2C	10.6	i	-11.1*	-16.3	-12.1%*	i
CCOCCn1c(CN2CCN(c3cccc(Cl)c3)CC2)nc2c1c(=O)n(C)c(=O)n2C	?	i	i	-3.9	.	.
Cc1c(N)c(=O)n(-c2ccccc2)n1C	.	i	i	.	.	.
COc1ccc(-c2nc(CS(=O)CC(=O)NCc3ccc(Cl)cc3)c(C)o2)cc1OC (stereo not given)	4.1	i	i	9.6	.	.
COc1ccc(C(=O)NCCCSC)cc1OC1CCN(C(C)C)CC1	-3.0	i	-9.06*	-3.1	18.0%*	i
CCCCN(CCCC)CCCNC(=O)C12CN(Cc3ccccc3)CC1C(c1cccc([N+](=O)[O-])c1)=NO2 (stereo not given)	?	i	-10.5*	-0.7	15.2%*	i
O=C(O)c1ccc2c(c1)N(Cc1ccc(F)cc1)C(=O)c1ccccc1S2	8.0	i	-5.22*	-2.1	63.9%*	i
COc1ccc(CNC(=O)CCN2C(=O)[C@@H]3Cc4ccccc4CN3C2=O)cc1	10.2	i	i	7.6	.	.
CC(NC(=O)Cc1ccc(S(=O)(=O)N2CCOCC2)s1)c1ccc(Cl)c(Cl)c1 (stereo not given)	-3.6	i	-7.08*	3.1	57.0%*	i
O=C(COc1ccccc1[N+](=O)[O-])N/N=C/C=C/c1ccco1	-5.8	i	i	-6.8	.	.
CSCC[C@@H](C(=O)NCCCCCCCCCCC(=O)N1CCN(C(=O)OC(C)(C)C)CC1)n1cc(CCO)nn1	.	i	-6.37*	.	40.0%*	i
Cn1nccc1C(=O)N1CCCC(N2CCN(Cc3ccc4c(c3)OCO4)CC2)C1 (stereo not given)	13.6	i	i	6.9	.	.
C=C(C)CSc1nnc(CCCCCNC(=O)OC(C)(C)C)o1	-12.7	i	-5.99*	10.0	68.2%*	i
Cc1noc(C)c1COC(=O)c1ccccc1Sc1ccccc1C#N	-26.2	i	-6.14*	14.9	i	i
CC(=O)Nc1ccc(Oc2ncccn2)c(Cl)c1	9.6	i	-5.63*	-3.7	i	i
COc1ccc(C2=NN(c3nc(C(=O)O)cs3)C(O)(C(F)(F)F)C2)c(OC)c1 (stereo not given)	-22.4	i	-8.93*	-2.3	41.9%*	i
SMILES	PolyA inhibitor	CHT allo act	CHT block	T cruzi inh	CHT inh conf	HEK293 CHT ctr
CCOC(=O)c1c(CCl)nc2ccccc2c1C	-13.7	i	-8.92*	1.1	68.0%*	i
Cn1c(-c2ccccc2O)cc2ccccc21	-9.3	i	-8.06*	.	50.6%*	i
Cc1ccc[n+](CC(=O)c2ccc(-c3ccccc3)cc2)c1	-38.1	i	-10.9*	15.2	i	i
Cc1ccc(N2CC(C(=O)N3CCC(C(=O)Nc4nnc(C(C)(C)C)s4)CC3)CC2=O)cc1 (stereo not given)	-0.7	i	i	3.5	.	.
COc1ccc(NC(=O)/C(C#N)=C/c2ccc(-c3ccc(Cl)c(C(=O)O)c3)o2)cc1	-9.9	i	i	-2.0	.	.
COc1cccc(C2/C(=C(\O)c3ccc4c(c3)OCCO4)C(=O)C(=O)N2c2nnc(C)s2)c1 (stereo not given)	6.1	i	-5.75*	48.6	i	i
COc1ccc(C(=O)NCCC2=CCCCC2)cc1OC1CCN(C(C)C)CC1	-5.5	i	-11.1*	30.2	5.1%*	i
O=C(NCCN1CCOCC1)c1ccc2c(c1)N(Cc1ccccc1F)C(=O)c1ccccc1S2(=O)=O	24.0	i	i	2.9	.	.
COC(CNC(=O)CCc1c(C)nc2c(c(C)nn2-c2ccc(C)cc2)c1C)OC	1.2	i	i	-6.5	.	.
Cc1cccc(Oc2ccc3c(c2)cc(C(=O)O)n3C)c1	-16.3	i	i	-17.8	.	.
O=C(Nc1cccnc1)c1ccc(COc2ccccc2Cl)o1	-2.2	i	-7.29*	-37.3	56.2%*	i
Cc1c(NCc2cc(Cl)cc(Cl)c2O)c(=O)n(-c2ccccc2)n1C	3.5	i	-5.01*	-6.2	i	i
Cc1cc(C)n(-c2ccc(NC(=O)C3CCCCN3C(=O)c3ccoc3C)cc2)n1 (stereo not given)	2.6	i	i	-10.3	.	.
CC(=O)N1CCN(Cc2nc3ccc(Cl)cc3n2CCO)CC1	-11.7	i	i	-1.3	.	.
Cc1nn(C)c(Oc2ccccc2)c1CCNC(=O)C(C)(C)C	-14.0	i	i	-7.0	.	.
Fc1ccc(-n2cc(-c3ccccc3)[n+]3c2SCC3)cc1	18.2	i	i	3.7	.	.
COc1cccc(C2=NOC(C(=O)Nc3cccnc3Cl)C2)c1OC (stereo not given)	3.4	i	-11.1*	-3.1	i	i
COc1cc(NC(=O)c2ccccc2)c(C)cc1NC(=O)CC(CC(=O)O)c1ccccc1 (stereo not given)	19.1	i	i	-4.2	.	.
O=C(c1cccc(Cl)c1)C1CCCN(C(=O)c2ccc3c(c2)OCO3)C1 (stereo not given)	12.9	i	i	21.2	.	.
Cc1ccccc1Nc1c(-c2ccncc2)nc2ccc(Br)cn12	2.7	i	-6.92*	59.4*	50.8%*	i
Cc1cccc(C(=O)NCCC(=O)Nc2nc(C)c(Cc3ccc4c(c3)OCO4)s2)c1	8.5	i	i	17.8	.	.
Cc1cc(C)c(NC(=O)COC(=O)c2cccc3c2C(=O)c2ccccc2C3=O)c(C)c1	-20.9	i	-5.09*	-9.3	i	i
CCN=C1S/C(=C/c2ccc(-c3ccc(F)cc3)o2)C(=O)N1CC	-13.0	i	i	-0.8	.	.
